Among the data in ChEMBL document CHEMBL1144990, “Alpha1-adrenoceptor antagonists. 6. Structural optimization of pyridazinone-arylpiperazines. Study of the influence on affinity and selectivity of cyclic substituents at the pyridazinone ring and alkoxy groups at the arylpiperazine moiety” (J Med Chem, 2003) are Ki and GTP shift values, retold here.

pKi: −log10 of the molar value.

Experiment [1] has as its target T1, Adrenergic receptor alpha-1 (Rattus norvegicus, UniProt P15823+P23944+P43140).
T1 sequence (P15823 whole entry): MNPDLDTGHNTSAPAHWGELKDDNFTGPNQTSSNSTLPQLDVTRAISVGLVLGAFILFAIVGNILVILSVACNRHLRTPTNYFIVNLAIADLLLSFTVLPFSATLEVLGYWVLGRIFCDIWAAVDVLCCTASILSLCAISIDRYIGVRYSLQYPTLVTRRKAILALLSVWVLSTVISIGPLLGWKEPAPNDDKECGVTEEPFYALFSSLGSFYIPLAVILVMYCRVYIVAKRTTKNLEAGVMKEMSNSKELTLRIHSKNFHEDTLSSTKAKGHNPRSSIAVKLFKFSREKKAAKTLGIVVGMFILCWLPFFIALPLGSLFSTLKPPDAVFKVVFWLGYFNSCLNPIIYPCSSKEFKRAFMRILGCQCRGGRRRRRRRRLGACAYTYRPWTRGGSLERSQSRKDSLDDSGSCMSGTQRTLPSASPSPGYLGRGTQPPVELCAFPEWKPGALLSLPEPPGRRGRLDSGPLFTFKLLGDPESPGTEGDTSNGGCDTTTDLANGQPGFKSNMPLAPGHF
T1 sequence (P23944 whole entry): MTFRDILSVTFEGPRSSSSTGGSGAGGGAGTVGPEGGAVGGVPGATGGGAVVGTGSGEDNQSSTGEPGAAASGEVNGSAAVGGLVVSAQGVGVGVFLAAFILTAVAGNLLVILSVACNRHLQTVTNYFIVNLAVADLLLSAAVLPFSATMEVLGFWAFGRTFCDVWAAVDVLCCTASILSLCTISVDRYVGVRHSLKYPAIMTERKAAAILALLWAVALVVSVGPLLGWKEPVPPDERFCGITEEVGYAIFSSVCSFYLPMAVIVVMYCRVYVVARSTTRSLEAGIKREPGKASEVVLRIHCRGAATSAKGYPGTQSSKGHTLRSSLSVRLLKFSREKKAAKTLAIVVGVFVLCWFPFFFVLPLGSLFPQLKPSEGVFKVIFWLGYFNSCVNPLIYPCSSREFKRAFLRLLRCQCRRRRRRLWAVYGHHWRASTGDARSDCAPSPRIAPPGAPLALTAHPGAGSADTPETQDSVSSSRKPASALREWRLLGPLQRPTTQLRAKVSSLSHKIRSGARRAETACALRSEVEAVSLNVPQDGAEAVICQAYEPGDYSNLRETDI
T1 sequence (P43140 whole entry): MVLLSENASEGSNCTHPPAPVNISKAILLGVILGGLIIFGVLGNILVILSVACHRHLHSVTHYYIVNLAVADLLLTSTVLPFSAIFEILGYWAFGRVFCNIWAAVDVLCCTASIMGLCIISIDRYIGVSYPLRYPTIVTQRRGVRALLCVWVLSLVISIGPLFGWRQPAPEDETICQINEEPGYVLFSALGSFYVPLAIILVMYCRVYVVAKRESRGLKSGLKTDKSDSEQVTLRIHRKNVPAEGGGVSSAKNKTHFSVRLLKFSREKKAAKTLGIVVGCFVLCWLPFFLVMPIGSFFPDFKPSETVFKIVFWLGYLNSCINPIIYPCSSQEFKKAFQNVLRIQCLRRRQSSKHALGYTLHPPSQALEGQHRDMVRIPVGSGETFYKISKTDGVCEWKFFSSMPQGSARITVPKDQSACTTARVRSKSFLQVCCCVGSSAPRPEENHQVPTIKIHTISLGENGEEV
Put plainly: Binding affinity for Alpha-1 adrenergic receptor in rat cortex membranes using [3H]-prazosin as radioligand. The format is cell membranes.

The target of experiment [2] is T2, Adrenergic receptor alpha-2 (Rattus norvegicus, UniProt P22086+P19328+P22909).
T2 sequence (P22086 whole entry): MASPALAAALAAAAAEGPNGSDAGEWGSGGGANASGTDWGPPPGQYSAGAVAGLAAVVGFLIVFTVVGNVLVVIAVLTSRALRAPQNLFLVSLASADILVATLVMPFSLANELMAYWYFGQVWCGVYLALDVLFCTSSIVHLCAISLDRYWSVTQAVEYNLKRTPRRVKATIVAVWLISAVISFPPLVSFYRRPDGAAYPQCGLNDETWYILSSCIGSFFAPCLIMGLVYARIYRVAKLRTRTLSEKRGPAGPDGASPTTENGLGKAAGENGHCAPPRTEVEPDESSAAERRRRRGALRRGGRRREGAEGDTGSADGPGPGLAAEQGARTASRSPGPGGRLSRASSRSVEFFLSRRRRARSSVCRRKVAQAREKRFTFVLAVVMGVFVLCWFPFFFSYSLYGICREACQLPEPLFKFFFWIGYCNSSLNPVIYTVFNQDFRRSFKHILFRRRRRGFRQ
T2 sequence (P19328 whole entry): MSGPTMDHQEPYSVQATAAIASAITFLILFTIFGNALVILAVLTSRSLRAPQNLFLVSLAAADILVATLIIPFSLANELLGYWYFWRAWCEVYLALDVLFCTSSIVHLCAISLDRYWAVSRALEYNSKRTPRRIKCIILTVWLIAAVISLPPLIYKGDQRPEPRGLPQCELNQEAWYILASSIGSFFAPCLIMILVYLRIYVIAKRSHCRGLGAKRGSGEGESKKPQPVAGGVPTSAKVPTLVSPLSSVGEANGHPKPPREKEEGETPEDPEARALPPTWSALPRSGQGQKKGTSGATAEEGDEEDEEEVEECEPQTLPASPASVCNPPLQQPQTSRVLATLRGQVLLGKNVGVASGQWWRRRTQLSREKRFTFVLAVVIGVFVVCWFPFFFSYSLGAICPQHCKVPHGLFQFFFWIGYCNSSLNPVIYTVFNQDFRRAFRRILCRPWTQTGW
T2 sequence (P22909 whole entry): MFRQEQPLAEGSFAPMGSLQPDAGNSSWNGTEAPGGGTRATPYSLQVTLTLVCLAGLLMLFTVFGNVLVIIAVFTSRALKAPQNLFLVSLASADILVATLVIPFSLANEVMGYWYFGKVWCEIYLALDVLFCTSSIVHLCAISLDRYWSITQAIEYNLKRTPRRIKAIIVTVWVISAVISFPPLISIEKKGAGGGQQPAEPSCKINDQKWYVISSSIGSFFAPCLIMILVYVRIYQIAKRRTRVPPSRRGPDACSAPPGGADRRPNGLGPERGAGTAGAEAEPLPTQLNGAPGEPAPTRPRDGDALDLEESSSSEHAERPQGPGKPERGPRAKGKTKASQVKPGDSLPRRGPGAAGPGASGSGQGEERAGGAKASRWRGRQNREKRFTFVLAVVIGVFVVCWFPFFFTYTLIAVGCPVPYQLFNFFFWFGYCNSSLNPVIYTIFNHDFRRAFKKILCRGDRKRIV
Kind of experiment: Binding affinity for Alpha-2 adrenergic receptor in rat cortex membranes using [3H]rauwolscine as radioligand. The format is cell membranes.

Experiment [3] addresses T3, 5-hydroxytryptamine receptor 1A (Rattus norvegicus, UniProt P19327).
T3 sequence (P19327 whole entry): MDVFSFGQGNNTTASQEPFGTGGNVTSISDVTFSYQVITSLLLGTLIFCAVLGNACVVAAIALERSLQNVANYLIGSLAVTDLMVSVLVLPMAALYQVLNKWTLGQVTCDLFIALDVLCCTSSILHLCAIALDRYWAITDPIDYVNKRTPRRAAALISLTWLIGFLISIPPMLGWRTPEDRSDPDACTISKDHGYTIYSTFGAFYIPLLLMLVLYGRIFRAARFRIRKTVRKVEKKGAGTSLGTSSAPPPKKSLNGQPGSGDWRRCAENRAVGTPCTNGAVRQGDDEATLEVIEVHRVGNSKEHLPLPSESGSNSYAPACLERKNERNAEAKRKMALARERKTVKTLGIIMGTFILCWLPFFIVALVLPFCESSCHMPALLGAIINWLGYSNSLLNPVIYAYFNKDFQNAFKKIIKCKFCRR
Kind of experiment: Displacement of [3H]8-OH-DPAT from 5-hydroxytryptamine 1A receptor of rat cortex membranes. It is filed as cell membranes, Membrane. An outline of the steps:
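Competition binding with seven drug concentrations, each in triplicate, across three separate experiments. IC50 values were converted to Ki by the Cheng–Prusoff equation, Ki = IC50/(1 + [L]/Kd), where [L] is the radioligand concentration and Kd its dissociation constant. Ki is reported as mean ± SD.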
On the technique in general: Displacement assays read how much labelled ligand stays bound in the presence of the test substance.

Experiment [4] concerns the target T1, Adrenergic receptor alpha-1. Kind of experiment: Intrinsic activity towards Alpha-1 adrenergic receptor by the displacement of [3H]prazosin from rat cerebral cortex membrane in presence of 1 nM GTP. The format is tissue-based.
The target in experiment [5] is Adrenergic receptor alpha-1 (Rattus norvegicus) (UniProt P15823+P23944+P43140).
For experiment [6], the target named is T1, Adrenergic receptor alpha-1. Kind of experiment: Intrinsic activity towards Alpha-1 adrenergic receptor by the displacement of [3H]prazosin from rat cerebral cortex membrane in absence of 1 nM GTP. The format is tissue-based.

In general, Ki refers to a measure of affinity in units of concentration, obtained from inhibition or displacement. With `COc1ccccc1OCCN1CCN(c2cnn(CCCCCCCN3CCN(c4ccccc4OC)CC3)c(=O)c2Cl)CC1`, the Ki in experiment [1] is on record as 1.45 nM.
The pKi is the Ki on a negative log10 scale, so that one unit is a factor of ten. A lower pKi goes with a high Ki. Take `CCOc1ccccc1N1CCN(CCCCCCCn2ncc(N3CCN(CC4COc5ccccc5O4)CC3)c(Cl)c2=O)CC1` (configuration not stated): the Ki came to 0.42 nM in experiment [1] and 2.16 nM in experiment [2]. Further, the pKi in experiment [3] was 7.30.
Turning to `COc1ccccc1N1CCN(CCCCCCCn2ncc(Cl)c(N3CCN(C(=O)c4ccco4)CC3)c2=O)CC1`, the Ki is 0.37 nM in experiment [1] and 1.23 nM in experiment [2]. The pKi in experiment [3] is 9.38.
`CC(C)Oc1ccccc1N1CCN(CCCCCCCn2ncc(N3CCN(CC4COc5ccccc5O4)CC3)c(Cl)c2=O)CC1` (configuration not stated): the Ki is reported as 0.31 nM in experiment [1], 0.33 nM in experiment [4], 3.34 nM in experiment [2] and 0.23 nM in experiment [6]. Besides, in experiment [5], the GTP shift turned out to be 1.4. Further, the negative-log Ki (pKi) in experiment [3] was 8.61.
For `CCOc1ccccc1N1CCN(CCCCCCCn2ncc(Cl)c(N3CCN(CC4COc5ccccc5O4)CC3)c2=O)CC1` (configuration not stated), the Ki is reported as 0.43 nM in experiment [1] and 2.4 nM in experiment [2]. In experiment [3], this compound showed a pKi of 8.99.
Regarding `CC(C)Oc1ccccc1N1CCN(CCCCCCCn2ncc(N3CCN(C(=O)c4ccco4)CC3)c(Cl)c2=O)CC1`, the Ki is reported as 0.081 nM in experiment [4] and 0.047 nM in experiment [6]. In addition, the GTP shift in experiment [5] was determined as 1.7. In experiment [3], this compound showed a pKi of 9.05.
With `CC(C)Oc1ccccc1N1CCN(CCCCCCCn2ncc(Cl)c(N3CCN(C(=O)c4ccco4)CC3)c2=O)CC1`, the results for the Ki in experiment [1] and in experiment [2] were 0.08 nM and 0.66 nM, respectively. In addition, the pKi in experiment [3] was 8.94.
As for `CC(C)Oc1ccccc1N1CCN(CCCCCCCn2ncc(Cl)c(N3CCN(CC4COc5ccccc5O4)CC3)c2=O)CC1` (configuration not stated), the Ki in experiment [1] is on record as 0.32 nM; in experiment [2] it was 13.4 nM. Also, the pKi in experiment [3] is 8.82.
Regarding `CCOc1ccccc1OCCN1CCN(c2cnn(CCCCCCCN3CCN(c4ccccc4OCC)CC3)c(=O)c2Cl)CC1`, the pKi in experiment [3] was 8.88.
`CCOc1ccccc1OCCN1CCN(c2cnn(CCCCCCCN3CCN(c4ccccc4OC)CC3)c(=O)c2Cl)CC1` showed a pKi in experiment [3] of 9.09.
In the case of `CCOc1ccccc1N1CCN(CCCCCCCn2ncc(Cl)c(N3CCN(C(=O)c4ccco4)CC3)c2=O)CC1`, the Ki in experiment [1] is on record as 0.23 nM; in experiment [2] it was 0.8 nM. Also, the pKi in experiment [3] is 9.46.
On to `COc1ccccc1N1CCN(CCCCCCCn2ncc(N3CCN(CC4COc5ccccc5O4)CC3)c(Cl)c2=O)CC1` (configuration not stated), for which the Ki turned out to be 1.68 nM in experiment [1] and 0.85 nM in experiment [2]. In experiment [3], this compound gave a pKi of 7.95.
Turning to `COc1cc2nc(N3CCN(C(=O)c4ccco4)CC3)nc(N)c2cc1OC`, the GTP shift in experiment [5] worked out at 1.2.
For the compound `CCOc1ccccc1OCCN1CCN(c2cnn(CCCCCCCN3CCN(c4ccccc4OC(C)C)CC3)c(=O)c2Cl)CC1`, the figures for the Ki in experiment [4] and in experiment [6] were 0.22 nM and 0.28 nM, respectively. The GTP shift in experiment [5] amounted to 0.8. This compound gave a pKi in experiment [3] of 8.60.
With `COc1ccccc1N1CCN(CCCCCCCn2ncc(Cl)c(N3CCN(CC4COc5ccccc5O4)CC3)c2=O)CC1` (configuration not stated), the inhibition constant (Ki) in experiment [1] worked out at 0.54 nM; in experiment [2], 1.45 nM. For the same compound, the pKi in experiment [3] was 9.40.
